Assays:
[1] = target: NAD(P)H dehydrogenase [quinone] 1 (Homo sapiens) (UniProt P15559); experiment: Activity at human recombinant NQO1 assessed as average rate of irreversible NADH oxidation after 30 to 40 mins by HPLC analysis
Method in brief: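 Recombinant human NQO1 incubated with 50 µM quinone and 200 µM NADH in 25 mM Tris-HCl pH 7.4, 30–40 min at 22 °C. Reverse-phase C18 HPLC with methanol/10 mM potassium phosphate pH 6.0 gradient; NADH oxidation quantified at 340 nm. Average rate expressed as µmol NADH oxidized/min/mg NQO1.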

[2] = target: NAD(P)H dehydrogenase [quinone] 1 (Homo sapiens) (UniProt P15559); experiment: Activity at human recombinant NQO1 assessed as initial rate of cytochrome c reduction during the first 0 to 30 s by spectrophotometry

Chain of NAD(P)H dehydrogenase [quinone] 1 (Homo sapiens) (P15559 whole entry): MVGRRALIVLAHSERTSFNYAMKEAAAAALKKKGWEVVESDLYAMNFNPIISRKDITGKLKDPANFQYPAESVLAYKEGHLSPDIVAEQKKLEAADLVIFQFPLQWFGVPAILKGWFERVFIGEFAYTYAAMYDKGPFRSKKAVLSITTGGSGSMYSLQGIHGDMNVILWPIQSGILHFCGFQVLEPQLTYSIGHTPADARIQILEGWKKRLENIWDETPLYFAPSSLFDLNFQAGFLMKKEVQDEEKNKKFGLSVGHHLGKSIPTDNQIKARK

Row | Structure (SMILES) | Activity [1] [µmol/min/mg] | Activity [2] [µmol/min/mg]
1 | COC1=CC(=O)c2c(c(C)c(CO)n2C)C1=O | 2.49 | 
2 | COC1=CC(=O)c2c(c(CO)nn2C)C1=O | 38.1 | 247
3 | COC1=CC(=O)c2c(c(CO)c(C)n2C)C1=O | 1.25 | 
4 | COC1=CC(=O)c2sc(C)c(CO)c2C1=O |  | 236
5 | COC1=CC(=O)c2oc(C)c(C(C)O)c2C1=O (stereo not given) | 87.9 | 585
6 | CC1=CC(=O)c2ccccc2C1=O |  | 1220
7 | COC1=CC(=O)c2onc(C)c2C1=O | 27.6 | 290
8 | COC1=CC(=O)c2c(c(C)nn2C)C1=O | 19.6 | 55.3
9 | COC1=CC(=O)c2oc(CO)c(C)c2C1=O | 80.8 | 1020

Further lines, results first:

Row | Activity [1] [µmol/min/mg] | Activity [2] [µmol/min/mg] | Structure (SMILES)
10 | 63.8 | 927 | COC1=CC(=O)c2sc(CO)cc2C1=O
11 | 5.51 | 553 | COC1=CC(=O)c2sc(C)cc2C1=O
12 |  | 468 | COC1=CC(=O)c2sc(CO)c(C)c2C1=O
13 | 53.9 | 555 | COC(=O)c1cc2c(s1)C(=O)C=C(OC)C2=O
14 | 24.5 | 900 | COC1=CC(=O)c2sc(COC(C)=O)cc2C1=O
15 | 27.4 | 897 | COC1=CC(=O)c2sc(C=O)cc2C1=O

From ChEMBL document CHEMBL2384954, “Benzofuran-, benzothiophene-, indazole- and benzisoxazole-quinones: excellent substrates for NAD(P)H:quinone oxidoreductase 1” (Bioorg Med Chem, 2013)
